The species named for one series is Rattus norvegicus. The series is described as follows: Rate constants of compound was determined at muscarinic receptor in the rat cerebral cortex. In kind it is ADME. The procedure, abridged: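 Rat cortex homogenate (25 mg wet tissue/mL, 50 mM phosphate pH 7.4), preincubated 10 min at 37 °C. Precyclized haloethylamines then added at 0.1 mM to 1 nM final for 30 min. Reaction stopped with thiosulfate (1.0 mM) and atropine (0.1 mM), and tissue washed four times. Residual binding of 0.4 nM [3H]QNB measured over 1 h at 37 °C. Rate equation fitted by unweighted nonlinear regression, using initial aziridinium concentration.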

Series [1] can be described thus: Rate constant for decay of compound was determined in 50 mM phosphate buffer (pH 7.4) at 37 degree celsius. The class given is ADME. The essentials: (§1)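 Solvolysis in 50 mM phosphate buffer pH 7.4 at 37 °C. Halide release by argentometric titration. Aziridinium ion quantified by thiosulfate reaction and iodine back-titration. k1 and k2 obtained by unweighted Gauss-Newton nonlinear fit, with half-lives following from them.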

Series [2] is described as follows: First order rate constant of compound was determined in 50 mM phosphate buffer (pH 7.4) at 37 degree celsius. In kind it is ADME. The essentials:
as §1

Series [3] is described as follows: Dissociation constant of compound was determined at muscarinic receptor in the rat cerebral cortex. The class given is tissue-based. The procedure, abridged: (§2)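 Male Sprague-Dawley rat cerebral cortex homogenised in 50 mM phosphate buffer pH 7.4 and centrifuged at 30000g. Competition against 0.3 nM (-)-[3H]NMS with the aziridinium ions, 1 h at 0 °C, triplicates, five experiments. Nonspecific binding taken with 10 µM atropine. Two-site fit by unweighted nonlinear regression gave KH and KL, which were corrected for [3H]NMS occupancy.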

Series [4] is described as follows: Binding affinity of compound towards muscarinic receptor using radioligand [3H]NMS in the rat cerebral cortex. The class given is tissue-based. The procedure, abridged:
as §2

Series [5] is described as follows: Percentage affinity of compound towards muscarinic receptor sites in the rat cerebral cortex. In kind it is tissue-based. The essentials:
as §2

Series [6] in a line: First order rate constant of compound was determined in 50 mM phosphate buffer (pH 7.4) at 24 degree celsius. In kind it is ADME. The procedure, abridged:
(§3)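 Solvolysis in 50 mM phosphate buffer pH 7.4 at 24 °C. Halide release measured by argentometric titration. Aziridinium ion was reacted with thiosulfate, and the excess was back-titrated with iodine. k1 (cyclisation) and k2 (aziridinium decay) came from an unweighted Gauss-Newton fit of kinetic models.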

Series [7] can be described thus: Rate constant for decay of compound was determined in 50 mM phosphate buffer (pH 7.4) at 24 degree celsius. The class given is ADME. The essentials: as §3
The nature of series [8]: Acute toxicity of compound when injected intravenously in mice. In kind it is organism-based. Particulars: mouse, in vivo, iv.
The nature of series [9]: Ratio of binding constants KL to KH was determined. The procedure, abridged:
as §2

Series [10] in a line: Equilibrium binding parameters of compound was determined at muscarinic receptor in the rat cerebral cortex. In kind it is tissue-based. The essentials: as §2
Series [11] in a line: Half life of compound was determined in 50 mM phosphate buffer (pH 7.4) at 37 degree celsius. In kind it is ADME. The essentials: as §1

Usually Ki stands for the dissociation constant of the complex between target and ligand, obtained from inhibition or displacement. Lower therefore signals higher affinity. What is called LD50 is the dose expected to kill half of the subjects tested. Read a high LD50 as lower toxicity. Usually half-life stands for the time in which the quantity being followed falls by half. A lower half-life goes with rapid decline.

On to `CN(CC#CCN1CCCC1=O)CCCl`, for which the K3 in the series listed under Rattus norvegicus came to 0.064 min⁻¹. Also, in [1], the K2 stood at 0.033 min⁻¹. The K1 in series [2] turned out to be 0.019 min⁻¹. The molecule further returned a KA in [3] of 0.79 µM.
Consider `CC1CCC(=O)N1CC#CC[N+]1(C)CC1` (configuration not stated), for which affinity in [4] was put at a Ki of 53 nM.
`CC1CCC(=O)N1CC#CCN(C)CCBr` (configuration not stated) gave a K3 in the series listed under Rattus norvegicus of 0.096 min⁻¹. For the same molecule, the Affinity in series [5] was 14.2%. Also, the K2 in series [1] is 0.06 min⁻¹; in series [7], 0.0096 min⁻¹. In addition, the K1 in series [2] worked out at 0.89 min⁻¹; in [6] it was 0.18 min⁻¹. Further, the KA in [3] is 0.035 µM. For the same molecule, the 50% lethal dose (LD50) in series [8] amounted to 81 µmol/kg. Further, the Ratio in series [9] was 71. The molecule further had a KH in [10] of 0.001 µM. The same molecule showed a KL in [10] of 0.071 µM.
`C[N+]1(CC#CCN2CCCC2=O)CC1` came in with an inhibition constant (Ki) in series [4] of 330 nM.
As to `CN(CC#CCN1CCCC1=O)CCBr`, the K3 in the series listed under Rattus norvegicus came to 0.062 min⁻¹. Further, the Affinity in series [5] was 16.5%. In series [1], this molecule registered a K2 of 0.04 min⁻¹. For the same molecule, the K1 in series [2] was determined as 0.85 min⁻¹. In series [3], this molecule showed a KA of 0.35 µM. Also, the Ratio in series [9] was found to be 466. In [10], this molecule had a KH of 0.001 µM and a KL of 0.47 µM.
Turning to `CC1CCC(=O)N1CC#CCN(C)CCCl` (configuration not stated), the K3 in the series listed under Rattus norvegicus was 0.091 min⁻¹. In series [11] (buffer), this molecule gave a T1/2 of 15.3 min. Moreover, the half-life in series [11] (phosphate buffer) was 27.7 min. Further, in series [1], the K2 was 0.045 min⁻¹. The same molecule returned a K1 in series [2] of 0.025 min⁻¹. For the same molecule, in series [3], the KA turned out to be 0.058 µM. For the same molecule, the LD50 in series [8] came out at 396 µmol/kg.

These data come from ChEMBL document CHEMBL1124425, “Alkylating partial muscarinic agonists related to oxotremorine. N-[4-[(2-haloethyl)methylamino]-2-butynyl]-5-methyl-2-pyrrolidones” (J Med Chem, 1989).
